Key:
Details in all cases: in vivo
Rattus norvegicus [1] = assay: Tissue uptake (plasma) of [125I]- after administration of [125I]-labeled compound to immature female rats (n=3) in the presence of 60 microg coinjected estradiol after 1 hour; format: ADME, organism-based
In short: (§1)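 Immature female Fischer rats, 24 days old, 55-60 g, unanesthetized in retention cages, given HPLC-purified 125I-labeled steroid (3 μCi, 111 kBq) via lateral tail vein in 200 μL of 9% ethanol-saline with 1% Tween-80. The blocking group was coinjected with 60 μg unlabeled estradiol and sampled at 1 h. Animals were killed under ether at 0.5-24 h. Tissues were KCl-washed, blotted, weighed and gamma-counted. Results are % ID/g, with variation as small-sample-corrected %CV.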

Rattus norvegicus [2] = assay: Tissue uptake (plasma) of [125I]- after administration of [125I]-labeled compound to immature female rats (n=5) in the absence of 60 microg coinjected estradiol after 1 hour; format: ADME, organism-based
In short: (§2)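 Immature female Fischer rats, 24 days old, 55-60 g, unanesthetized in retention cages, got HPLC-purified n.c.a. 125I-labeled steroid (3 μCi, 111 kBq) by lateral tail vein. Dose was given in 200 μL saline with 9% ethanol and 1% Tween-80. Deep ether anesthesia, axillary artery cut; tissues KCl-washed, blotted, weighed, gamma-counted as % ID/g; variation as small-sample-corrected %CV.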

Rattus norvegicus [3] = assay: Tissue uptake (uterus) of [125I]- after administration of [125I]-labeled compound to immature female rats (n=3) in the absence of 60 microg coinjected estradiol after 24 hours; format: ADME, organism-based; in short: as §2
Rattus norvegicus [4] = assay: Tissue uptake (blood) of [125I]- after administration of [125I]-labeled compound to immature female rats (n=4) in the absence of 60 microg coinjected estradiol. (5 hours after injection) (% coefficient of variation); format: ADME, organism-based; in short: as §1
Rattus norvegicus [5] = assay: Tissue uptake (blood) of [125I]- after administration of [125I]-labeled compound to immature female rats (n=4) in the absence of 60 microg coinjected estradiol after 5 hours; format: ADME, organism-based; in short: as §1
Rattus norvegicus [6] = assay: Tissue uptake (brain) of [125I]- after administration of [125I]-labeled compound to immature female rats (n=3) in the absence of 60 microg coinjected estradiol after 24 hours; format: ADME, organism-based; in short: as §1
Rattus norvegicus [7] = assay: Tissue uptake (kidneys) of [125I]- after administration of [125I]-labeled compound to immature female rats (n=4) in the absence of 60 microg coinjected estradiol and 5 hours; format: ADME, organism-based, Kidney; in short: as §1
Rattus norvegicus [8] = assay: Tissue uptake (brain) of [125I]- after administration of [125I]-labeled compound to immature female rats (n=3) in the absence of 60 microg coinjected estradiol after 0.5 hours; format: ADME, organism-based; in short: as §1
Rattus norvegicus [9] = assay: Tissue uptake (brain) of [125I]- after administration of [125I]-labeled compound to immature female rats (n=3) in the presence of 60 microg coinjected estradiol after 1 hour; format: ADME, organism-based; in short: as §1
Rattus norvegicus [10] = assay: Tissue uptake (blood) of [125I]- after administration of [125I]-labeled compound to immature female rats (n=3) in the absence of 60 microg coinjected estradiol after 24 hours; format: ADME, organism-based; in short: as §1
Rattus norvegicus [11] = assay: Tissue uptake (uterus) of [125I]- after administration of [125I]-labeled compound to immature female rats (n=3) in the absence of 60 microg coinjected estradiol. (24 hours after injection) (% coefficient of variation); format: ADME, organism-based; in short: as §2
Rattus norvegicus [12] = assay: Tissue uptake (brain) of [125I]- after administration of [125I]-labeled compound to immature female rats (n=4) in the absence of 60 microg coinjected estradiol after 2 hours; format: ADME, organism-based; in short: as §1

ID/g (Rattus norvegicus [1]) | ID/g (Rattus norvegicus [2]) | ID/g (Rattus norvegicus [3]) | ID/g (Rattus norvegicus [4]) | ID/g (Rattus norvegicus [5]) | ID/g (Rattus norvegicus [6]) | ID/g (Rattus norvegicus [7]) | ID/g (Rattus norvegicus [8]) | ID/g (Rattus norvegicus [9]) | ID/g (Rattus norvegicus [10]) | ID/g (Rattus norvegicus [11]) | ID/g (Rattus norvegicus [12]) | Compound
0.51% | 0.58% | 1.64% | 0.28% | – | – | – | – | – | – | – | – | C[C@@H]1Cc2cc(O)ccc2[C@H]2CC[C@]3(C)[C@@H](O)[C@H](I)C[C@H]3[C@H]12
– | – | – | – | 0.7% | 0.04% | 0.91% | 0.68% | 0.42% | 0.17% | 1.64% | 0.25% | CCO[C@H]1C[C@]2(C)[C@@H](O)[C@H](I)C[C@H]2[C@@H]2CCc3cc(O)ccc3[C@H]21
